Test results from ChEMBL document CHEMBL3244343, “7-(Aminoethyl) ether and thioether of daunomycinone” (1979).

Columns and labels:
[1] = system: P388; test: Antitumor activity against mouse P388 cells allografted in mouse assessed as increase in survival time at 50 mg/kg, po q4d administered on days 5, 9 and 13 relative to control; assay type: functional
Method in brief: (§1)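 P388 leukemia cells were injected ip into mice on day 0, and the tumor was allowed to advance before dosing on days 5, 9 and 13. Read-out is the survival time of treated relative to control mice (T/C, %), with ≥125% required for activity. Each value comes from a single test.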

[2] = Binding affinity to DNA (unknown origin) assessed as DNA interaction by measuring change in melting temperature
Method in brief: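 Thermal denaturation (melting temperature) shift of DNA in solution, read as ΔTm in °C. Buffer was 0.010 M phosphate, pH 7.0, with 10^-5 M EDTA plus 5% Me2SO to solubilize the compounds. Other steps followed a previously described method.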

[3] = system: L1210; test: Inhibition of DNA synthesis in mouse L1210 cells assessed as inhibition of [3H]thymidine incorporation; assay type: functional; conditions: read-out: ED50 (the source's name)
Method in brief: (§2)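 L1210 leukemia cells in culture. Incorporation of [3H]thymidine (DNA) or [3H]uridine (RNA) was measured, and the dose giving 50% inhibition (ED50) was reported. Follows a previously described procedure, with 1% Me2SO added for some compounds.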

[4] = system: L1210; test: Inhibition of RNA synthesis in mouse L1210 cells assessed as inhibition of [3H]uridine incorporation; assay type: functional; conditions: read-out: ED50 (the source's name); method in brief: as §2
[5] = system: P388; test: Antitumor activity against mouse P388 cells allografted in mouse assessed as increase in survival time at 6.25 mg/kg, po qd administered from day 1 to day 9 relative to control; assay type: functional
[6] = system: P388; test: Antitumor activity against mouse P388 cells allografted in mouse assessed as increase in survival time at 0.78 mg/kg, po qd administered from day 1 to day 9 relative to control; assay type: functional
[7] = system: P388; test: Antitumor activity against mouse P388 cells allografted in mouse assessed as increase in survival time at 1 mg/kg, po q4d administered on days 5, 9 and 13 relative to control; assay type: functional; method in brief: as §1
[8] = system: P388; test: Antitumor activity against mouse P388 cells allografted in mouse assessed as increase in survival time at 200 mg/kg, po q4d administered on days 5, 9 and 13 relative to control; assay type: functional; method in brief: as §1
[9] = system: P388; test: Antitumor activity against mouse P388 cells allografted in mouse assessed as increase in survival time at 2 mg/kg, po q4d administered on days 5, 9 and 13 relative to control; assay type: functional; method in brief: as §1

| SMILES | T/C [1] [%] | ΔTm [2] [°C] | EC50 [3] [µM] | EC50 [4] [µM] | T/C [5] [%] | T/C [6] [%] | T/C [7] [%] | T/C [8] [%] | T/C [9] [%] |
| --- | --- | --- | --- | --- | --- | --- | --- | --- | --- |
| COc1cccc2c1C(=O)c1c(O)c3c(c(O)c1C2=O)C[C@@](O)(C(C)=O)C[C@@H]3OCCN.Cl | 112 | 8.2 | 2 | 1 | – | – | – | – | – |
| COc1cccc2c1C(=O)c1c(O)c3c(c(O)c1C2=O)C[C@@](O)(C(C)=O)C[C@@H]3OC(=O)CCN.Cl | 116 | 1 | 8 | 6 | 126 | – | – | – | – |
| COc1cccc2c1C(=O)c1c(O)c3c(c(O)c1C2=O)C[C@@](O)(C(=O)CO)C[C@@H]3O[C@H]1C[C@H](N)[C@H](O)[C@H](C)O1 [DOXORUBICIN] | – | 13.6 | 2 | 0.7 | – | 197 | 130 | – | – |
| COc1cccc2c1C(=O)c1c(O)c3c(c(O)c1C2=O)C[C@@](O)(C(C)=O)C[C@@H]3SCCN.Cl | – | 6.3 | 6 | 4 | – | – | – | 109 | – |
| COc1cccc2c1C(=O)c1c(O)c3c(c(O)c1C2=O)C[C@@](O)(C(C)=O)C[C@@H]3O[C@H]1C[C@H](N)[C@H](O)[C@H](C)O1.Cl [DAUNORUBICIN HYDROCHLORIDE] | – | 11.2 | 0.4 | 0.3 | – | 160 | – | – | 133 |
